# Bioassay records deposited in PubChem BioAssay by several laboratories.
# Diaph inh CS – inhibits diaphorase or chemically oxidizes, flagging diaphorase assay artifacts; diaphorase resazurin-to-resorufin fluorescence, NADH, 16 min; bacterial (C. kluyveri) enzyme, not human; inhibition, % at 20 µM; 190,000 tested, 0.69% active; AID 1217;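 active = primary screen inhibition at 20 µM above a set limit, cut at about 50% in these data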;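 also: plate controls were DMSO with full reaction for no effect and wells lacking NADH for full effect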
#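 Test system: diaphorase enzyme from Clostridium kluyveri; amount: diaphorase at 0.14 U/mL in enzyme working solution; detection: fluorescence of resorufin formed from resazurin, Ex 544/Em 590 nm; times: reaction incubation of 16 min at room temperature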
# G6PDH counter – L. mesenteroides G6PDH inhibition counter-screen; Purified L. mesenteroides G6PDH, diaphorase/resazurin coupled fluorescence, 45 min; inhibition, % at 5 µM; 200,000 tested, 0.12% active; AID 1020
# Diaphorase act – diaphorase activation or chemical reduction counter-screen. Diaphorase/resazurin coupled assay, resorufin fluorescence, 16 min; active compounds read high; 1 = vehicle wells, 0 = NADH-free wells. activation factor at 20 µM. 190,000 tested, 0.005% active;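 active = diaphorase activity raised at least twofold by the compound at 20 µM; inactive = activation factor below 2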
#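 System – purified diaphorase enzyme from Clostridium kluyveri · Input – enzyme 0.07 U/mL final · Also added – final NADH 0.114 mM, resazurin 0.1 mM · Measured by – fluorescence of resorufin, 544 nm excitation, 590 nm emission · Timing – 16 min enzyme reaction, ambient temperature · Measure – resorufin increase flagging diaphorase activators or reducers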
# L major viab – reduces viability of Leishmania major promastigotes | resazurin fluorescence viability | inhibition, % at 10 µM | 200,000 tested, 9% active | AID 1063;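 also: promastigotes grown with compound for 44 hours at 28 °C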
# WT yeast gro inh – growth inhibition of WT yeast, mitochondrial fusion screen; mitochondrial fusion phenotypic screen, WT strain; inhibition, % at 10 µM; 190,000 tested, 2.1% active; in the data active = inhibition above about 58%; tested in S. cerevisiae
# The depositor's hits bear a star; · = not tested or not shown. In the library only some 11% were active in any assay of this set; here they are far more common. Rule as the data show it, unless noted: active = inhibition above about 50%; inactive = the rest.
SMILES,Diaph inh CS,G6PDH counter,Diaphorase act,L major viab,WT yeast gro inh
COc1cc(CC(NC(C)=O)C(=O)NC2CCN(c3c(Cc4ccccc4)c(C)nc4ncnn34)CC2)cc(OC)c1 (centres undefined),22,-3,0.8,-7,-1
Cc1ccc(NS(=O)(=O)c2ccc(C)c(NC(=O)COc3ccccc3)c2)c(C)c1,20,0,0.8,16,58*
CC1(C)C(CSc2nc3ccccc3[nH]2)C1(Cl)Cl (centres undefined),14,7,0.9,74*,35
CCc1nc(C)cn1S(=O)(=O)c1cc(Br)ccc1OC,-5,1,1,67*,8
Cc1cccc(OCC(=O)N/N=C/c2ccc(N(C)C)cc2)c1,55*,10,0.4,-5,1
Cc1ccc(N=Nc2ccc(O)c3ncccc23)cc1C,14,9,0.9,100*,-1
CCOc1ccc(OCC)c(-c2c(=O)n(OCc3ccccc3C(=O)OC)c3ccccc3[n+]2[O-])c1,15,4,0.8,79*,26
COc1cc(/C=C2/C(=O)ON=C2c2ccccc2)ccc1O,20,-24,0.8,88*,-11
COc1cc(NS(C)(=O)=O)c(OC)cc1NC(=O)c1ccccc1,10,4,0.9,-2,-3
O=[N+]([O-])/C=C/c1cn(Cc2ccc(Cl)cc2)c2ccccc12,0,-8,1,99*,72
CCOCCCNC(=S)NC1CC2CCC(C1)N2Cc1ccccc1 (centres undefined),·,8,·,88*,2
O=C(COc1ccc(Cl)cc1Cl)Nn1c(=S)[nH]c2ncccc2c1=O,50*,-22,0.5,3,-15
Cc1ccc(C)c(OCC(O)CN2CCCCC2C)c1 (centres undefined),17,-8,0.8,91*,5
O=C(O)c1sc2ncccc2c1OCc1ccccc1,15,2,0.8,-6,-2
CCOc1ccc(OCc2ccc(C(=O)Nc3cccnc3)o2)cc1,12,8,0.9,7,23
Cc1cccc(N2CCN(CCNC(=O)c3cc4c(s3)CS(=O)(=O)C4)CC2)c1C,-5,1,1.1,99*,-5
O=C(NCc1ccc(Cl)cc1)c1ccc2nc[nH]c2c1,6,8,0.9,50,3
O=C1CNC(=S)N1Cc1ccccc1,8,3,0.9,-2,-12
Cc1ccc(C)c(C(=O)COc2ncnc3ccccc23)c1,1,-7,1,-5,-7
COc1ccc2c(c1)C=C(CN1CCN(C3CCCC3)C(CCO)C1)CO2 (centres undefined),3,8,1,88*,-19
O=C1CSC(c2ccc([N+](=O)[O-])cc2)N1C1CCCCC1 (centres undefined),-1,4,1,14,-8
Cc1ccc(C(NC(=O)C(C)C)c2cc([N+](=O)[O-])c3cccnc3c2O)cc1 (centres undefined),39,53*,0.6,4,-15
COC(=O)CNC(=O)CNC(=O)c1nn(-c2ccc(OC)c(Cl)c2)c(=O)c2ccccc12,18,3,0.8,-6,76*
Cc1cccc(-n2nc(C(=O)c3ccco3)cc(-c3nc4ccccc4[nH]3)c2=N)c1,-1,0,1,100*,-15
CCOC(=O)c1ccc(NC(=O)N2CCN(CCc3ccccc3)CC2)cc1,22,-7,0.8,64*,0
SMILES,Diaph inh CS,G6PDH counter,Diaphorase act,L major viab,WT yeast gro inh
O=C(Nc1nc(-c2cccc3ccccc23)cs1)c1cnccn1,12,1,0.9,30,-20
COC(=O)c1nn(-c2ccccc2)c(Cl)c1/C=N/OCc1ccc(C)cc1,14,-1,0.9,-8,20
CC(C)c1cc(C(N)=O)c(NC(=O)c2cccc(COc3ccc(Cl)cc3)c2)s1,26,1,0.7,96*,65*
CCOC(=O)c1c(C)n(CC(O)CN(C)C)c2cc(Br)c(OC)cc12 (centres undefined),6,-3,0.9,22,0
O=C(N/N=C/c1cccnc1)c1ccc(CN2c3cccc4cccc(c34)S2(=O)=O)cc1,21,9,0.8,-2,-18
CN1CCN(c2ccc(C(=O)c3ccc(Br)cc3)cc2[N+](=O)[O-])CC1,6,-2,0.9,98*,37
Cc1ccc(C)c(/C=N/n2cc(-c3ccccc3)[nH]c2=S)c1,76*,-8,0.2,-8,71*
CC1=C(C(=O)Nc2ccccn2)C(c2ccc(Cl)cc2Cl)NC(=S)N1 (centres undefined),20,2,0.8,17,4
Cc1ccc(S(=O)(=O)N(C)Cc2ccc(C(=O)N/N=C3\CC(=O)CC(C)(C)C3)cc2)cc1,5,4,0.9,-8,-4
Cn1c2c(c(=O)n(C)c1=O)C(C(F)(F)F)(C(F)(F)F)N=C(c1ccccc1Cl)N2,5,12,0.9,2,5
CCC(C)NCCOCCOc1ccc(Cl)c(C)c1C (centres undefined),2,0,1,98*,19
O=C(CN1C(=O)COc2ccccc21)N(Cc1cccnc1)Cc1cccc(F)c1,9,13,0.9,95*,77*
COC(=O)c1ccc(SCC(=O)N2CCC(C)CC2)c([N+](=O)[O-])c1,12,-18,0.9,64*,-35
CCOC(=O)C1CCN(C(=O)c2ccco2)CC1,4,8,1,-5,10
CCN(CC)c1ccc(/C=N/NC(=S)NCc2ccco2)cc1,19,-6,0.8,3,67*
O=C(Nc1ccc(Cl)c(Cl)c1)OCCNC(=O)c1ccncc1,10,3,0.9,40,4
COc1cc(/C=N/NC(=O)c2cc(C)oc2C)cc(OC)c1OC,5,-1,0.9,-4,-3
Cc1nnc(-c2cnn(C)c2N)n1CCCN1CCOCC1,2,3,1,-9,-16
COc1ccccc1/C=N/NC(=O)C(=O)N1CCN(c2ccccc2OC)CC1,7,-2,0.9,35,-4
Cc1nnc(SCc2cc(=O)[nH]c(=S)[nH]2)s1,64*,10,0.4,0,21
CCC(=O)NC(c1ccccc1)c1c(OC(C)=O)ccc2ccccc12 (centres undefined),16,8,0.8,1,20
Cc1cccc(N/N=C/c2ccccc2O)c1,0,11,1,-8,38
